From ChEMBL document CHEMBL1129263, “Structure-activity relationships of (E)-3-(1,4-benzoquinonyl)-2-[(3-pyridyl)-alkyl]-2-propenoic acid derivatives that inhibit both 5-lipoxygenase and thromboxane A2 synthetase” (J Med Chem, 1996)

What was measured:
Rattus norvegicus [1] = organism: Rattus norvegicus; assay: In vitro inhibition of Leukotriene B4 (LTB4) production in glycogen-induced peritoneal cells of rat; format: functional, cell-based
In short: (§1)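 Glycogen-elicited rat peritoneal leukocytes in Ca²⁺/Mg²⁺-free HBSS (5 × 10⁶ cells/mL; 5 × 10⁵ cells per aliquot). Cells were preincubated 5 min at 37 °C with compound or vehicle (0.1% DMSO/0.1% BSA), then stimulated with A23187 (4 µM, 10 min, 37 °C). The reaction was stopped with BW755C (100 µM). Supernatant LTB₄, TXB₂ and PGE₂ were measured by RIA. Points were run in duplicate; IC₅₀ by probit.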

Rattus norvegicus [2] = organism: Rattus norvegicus; assay: In vitro inhibition of Thromboxane B2 (TXB2) production in glycogen-induced peritoneal cells of rat; format: functional, cell-based; in short: as §1
Rattus norvegicus [3] = organism: Rattus norvegicus; assay: Compound was evaluated in Vitro in glycogen induced peritoneal cells of rats(GPEC) for the inhibition of Prostaglandin E2 (PGE2) production at 0.1-1 uM; format: functional, cell-based; in short: as §1
Rattus norvegicus [4] = organism: Rattus norvegicus; assay: Compound was evaluated in Vitro in glycogen induced peritoneal cells of rats(GPEC) for the inhibition of Prostaglandin E2 (PGE2) production at 0.1-10 uM; format: functional, cell-based; in short: as §1
Homo sapiens [5] = organism: Homo sapiens; assay: Inhibitory activity of the compound against Thromboxane TXB2 production in human whole blood; format: functional
In short: (§2)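 Fresh heparinized (10 U/mL) human volunteer blood, 0.4 mL aliquots. Blood was preincubated 5 min at 37 °C with compound or vehicle (0.1% DMSO/0.1% BSA), then challenged with A23187 (40 µM, 20 min, 37 °C). Plasma LTB₄ and TXB₂ were measured by RIA. Duplicate points; IC₅₀ by probit.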

Homo sapiens [6] = organism: Homo sapiens; assay: Inhibitory activity of the compound against leukotriene (LT) B4 production in human whole blood; format: functional; in short: as §2
Rattus norvegicus [7] = organism: Rattus norvegicus; assay: Compound was evaluated in Vitro in glycogen induced peritoneal cells of rats(GPEC) for the inhibition of Prostaglandin E2 (PGE2) production at 0.1-100 uM; format: functional, cell-based; in short: as §1
[8] = in vitro activities of TXB2 in human whole blood; format: functional, tissue-based; in short: as §2
[9] = in vitro activities of TXB2 in human platelets; format: functional
In short: (§3)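 Washed human platelets in Tris-HCl-saline, pH 7.4, with 10 µM indomethacin (3 × 10⁸ cells/mL). Platelets were preincubated 5 min at 25 °C with compound or vehicle, then given PGH₂ (1 µg/mL, 3 min, 25 °C). The reaction was stopped with citrate/ethanol. Supernatant TXB₂ was measured by RIA. Duplicate points; IC₅₀ by probit.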

Homo sapiens [10] = organism: Homo sapiens; assay: In vitro inhibition of LTB4 production in human neutrophils; format: functional
In short: (§4)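 Human blood neutrophils were isolated by dextran sedimentation and Percoll gradient and held in Ca²⁺/Mg²⁺-free HBSS (1 × 10⁶ cells/mL). Cells were preincubated 5 min at 37 °C with compound or vehicle (0.1% DMSO/0.1% BSA), then stimulated with A23187 (4 µM, 10 min). Supernatant LTB₄ was measured by RIA. Duplicate points; IC₅₀ by probit.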

Homo sapiens [11] = organism: Homo sapiens; assay: In vitro inhibition of LTB4 production in human whole blood; format: functional; in short: as §2
Rattus norvegicus [12] = organism: Rattus norvegicus; assay: Compound was evaluated in Vitro in glycogen induced peritoneal cells of rats(GPEC) for the inhibition of Leukotriene B4 (LTB4) production; format: functional, cell-based; in short: as §1
Homo sapiens [13] = organism: Homo sapiens; assay: Inhibitory activity of the compound against Thromboxane TXB2 production in human blood platelets; format: functional; in short: as §3
Homo sapiens [14] = organism: Homo sapiens; assay: Inhibitory activity of the compound against leukotriene (LT) B4 production in human neutrophils; format: functional; in short: as §4

Row | SMILES | IC50 (Rattus norvegicus [1]) [µM] | IC50 (Rattus norvegicus [2]) [µM] | IC50 (Rattus norvegicus [4]) [µM] | further results
1 | COC1=C(C)C(=O)C(C)=C(/C=C(\CCCCCCc2cccnc2)C(=O)O)C1=O | 0.18 | < 0.1 | – | IC50 (Rattus norvegicus [3]): 100 µM
2 | COC1=C(/C=C(\CCCCCc2cccnc2)C(=O)O)C(=O)C(C)=C(C)C1=O | 0.17 | 0.11 | – | –
3 | CC1=C(/C=C(\CCCCCc2cccnc2)C(=O)O)C(=O)C(OCC2CCCCC2)=C(C)C1=O | 0.27 | < 0.1 | > 100 | –
4 | CC(c1cc2ccccc2s1)N(O)C(N)=O (centres undefined) [ZILEUTON] | – | – | – | IC50 (Homo sapiens [5]): > 100 µM; IC50 (Homo sapiens [6]): 1.3 µM
5 | CCCCOC1=C(C)C(=O)C(C)=C(/C=C(\CCCc2cccnc2)C(=O)O)C1=O | 1.8 | 0.89 | – | –
6 | COC1=C(/C=C(\CCCCCCc2cccnc2)C(=O)O)C(=O)C(C)=C(C)C1=O | 0.22 | 0.42 | – | –
7 | COC1=C(OC)C(=O)C(/C=C(\CCCCCc2cccnc2)C(=O)O)=C(C)C1=O | 11.7 | 0.41 | > 100 | –
8 | COc1c(C)c(O)c(C)c(/C=C(\CCCCCc2cccnc2)C(=O)O)c1O | > 3 | 1.5 | > 100 | –
9 | COC1=C(C)C(=O)C(/C=C(\CCCCCCc2cccnc2)C(=O)O)=C(C)C1=O | 0.59 | 0.12 | 100 | –
10 | CCCCCCCOC1=C(C)C(=O)C(C)=C(/C=C(\CCCCCc2cccnc2)C(=O)O)C1=O | 0.27 | < 0.1 | – | –
11 | CCCCCCCOC1=C(C)C(=O)C(/C=C(\CCCCCc2cccnc2)C(=O)O)=C(C)C1=O | 3.2 | 0.16 | – | IC50 (Rattus norvegicus [3]): > 100 µM
12 | COC1=C(C)C(=O)C(/C=C(\CCCc2cccnc2)C(=O)O)=C(C)C1=O | 3.2 | 0.48 | 100 | –
13 | COc1c(O)c(C)c(C)c(O)c1/C=C(\CCCCCc1cccnc1)C(=O)O | 2.1 | 0.14 | > 100 | –
14 | CCOC1=C(C)C(=O)C(C)=C(/C=C(\CCCCCc2cccnc2)C(=O)O)C1=O | 0.84 | 0.12 | – | IC50 (Rattus norvegicus [7]): 100 µM
15 | COC1=C(/C=C(\CCCCCc2cccnc2)C(=O)O)C(=O)C(C)=CC1=O | 0.75 | 0.5 | – | –
16 | COC1=C(C)C(=O)C(/C=C(\CCCCCc2cccnc2)C(=O)O)=C(C)C1=O | 0.82 | 0.07 | – | IC50 [8]: 3.2 µM; IC50 [9]: 0.39 µM; IC50 (Homo sapiens [10]): 0.9 µM; IC50 (Homo sapiens [11]): 5.8 µM; IC50 (Rattus norvegicus [12]): 820 µM
17 | COC1=C(C)C(=O)C(/C=C(\CCCCc2cccnc2)C(=O)O)=C(C)C1=O | 1.4 | 0.09 | > 100 | –
18 | CCCCOC1=C(C)C(=O)C(C)=C(/C=C(\CCCCCc2cccnc2)C(=O)O)C1=O | 1 | < 0.1 | – | IC50 (Rattus norvegicus [3]): 100 µM
19 | O=C(O)/C=C/c1ccc(Cn2ccnc2)cc1 [OZAGREL] | – | – | – | IC50 (Homo sapiens [5]): < 0.1 µM; IC50 (Homo sapiens [13]): 1.9 µM; IC50 (Homo sapiens [14]): > 100 µM; IC50 (Homo sapiens [6]): > 100 µM
20 | COC1=C(C)C(=O)C(C)=C(/C=C(\CCCCCc2cccnc2)C(=O)O)C1=O | 0.54 | 0.18 | – | IC50 (Rattus norvegicus [7]): > 100 µM
21 | CCOC1=C(C)C(=O)C(/C=C(\CCCCCc2cccnc2)C(=O)O)=C(C)C1=O | 4.4 | 0.32 | – | IC50 (Rattus norvegicus [3]): 100 µM
22 | COc1c(C)c(O)c(/C=C(\CCCCCc2cccnc2)C(=O)O)c(C)c1O | 4.9 | 0.4 | – | IC50 [8]: 3 µM; IC50 [9]: 1.9 µM; IC50 (Homo sapiens [10]): 1.9 µM; IC50 (Homo sapiens [11]): > 100 µM; IC50 (Rattus norvegicus [12]): 4900 µM
